Bioassay records deposited in PubChem BioAssay by several laboratories.
Calb biofilm kill = mixture kills Candida albicans biofilm cells; C. albicans biofilm persisters + clotrimazole, fluorescence viability; primary screen in compound mixtures of four per well; inhibition, % at 7.6 µM; 120,000 compounds, 0.02% hits; AID 1242;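 active means inhibition above 30.3% in the primary screen of four-compound pools, then above 30% when the compound was retested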;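 further: compounds exposed to preformed 24 h biofilms for 48 h; 0% = untreated biofilm control and 100% = clotrimazole plus chlorhexidine kill blank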
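Incubation: 24 h biofilm formation, then 48 h compound exposure, 37 °C | Material: C. albicans biofilms | Buffer or medium: RPMI/MOPS medium, pH 7.0 | Measured by: 2-h Alamar Blue fluorescence, 535/590 nm excitation/emission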
RGS4-Gao reg = human RGS4-Galphao interaction regulation; P09471; Multiplexed bead flow cytometry, RGS4-Galphao binding; actives lie on both sides; binding response (% of control), % at 10 µM; 220,000 compounds, 0.33% hits; in the data active means binding response below about 49% or above about 150%; inactive means in between;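 further: fluorescent Galphao activated with aluminum fluoride binding bead-coupled RGS4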
RGS16-Gao = modulates binding between human RGS16 and Galphao. binding response (% of control), % at 10 µM. O15492+P09471. 220,000 compounds, 0.38% hits. bead-based flow cytometry RGS16-Galphao binding, fluorescence; actives lie on both sides. AID 1441;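 further: Galphao activated by GDP with aluminum fluoride before binding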
RGS8-Gao reg = human RGS8-Galphao interaction regulation | 220,000 compounds, 0.34% hits | AID 1423 | response (percent of control binding), % at 10 µM | multiplexed bead flow cytometry, RGS8-Galphao binding; actives lie on both sides; in the data active means response below about 60% or above about 140%; inactive means in between;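 further: Galphao activated as the GDP aluminium fluoride complex binding bead-coupled RGS8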
RGS7-Gao reg = regulators of human RGS7-Galphao interaction; P09471; Multiplexed bead flow cytometry, RGS7-Galphao binding; actives lie on both sides; binding response (% of control), % at 10 µM; 220,000 compounds, 0.35% hits; AID 1439; in the data active means binding response below about 49% or above about 150%;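 further: fluorescent Galphao held in activated GDP-AlF4 state binding bead-coupled RGS7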
RGS-Gao = modulates binding between human RGS4 and Galphao. shares compounds with RGS16-Gao. 1,600 compounds, 99% hits. multiplexed bead flow cytometry, RGS–Galpha-o binding. AID 1504. RGS4–Galpha-o binding response, % at 10 µM;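 further: fluorescently labeled Galpha-o bound to GDP with aluminium fluoride binding biotinylated RGS beads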
Avidin counter = counter-screen: compounds disrupting biotin binding to avidin beads. shares compounds with RGS16-Gao. AID 1783. streptavidin beads, fluorescein-biotin binding, flow cytometry. 1,700 tested, under 10 active. inhibition, % at 10 µM;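 active means inhibition above 50%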;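 further: median green fluorescence of gated singlet beads compared with DMSO control wells; 0% = DMSO wells and 100% = complete loss of bead fluorescence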
RGS8-Gao single = confirmation of regulators of human RGS8-Galphao interaction; shares compounds with RGS16-Gao; bead-based flow cytometry RGS8-Galphao binding, fluorescence; actives lie on both sides; binding response (% of control), % at 10 µM; 1,700 compounds, 3% hits; AID 1836; in the data active means binding response below about 72% or above about 130%; inactive means in between;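 further: Galphao activated as GDP AlF4 complex before binding bead RGS8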
RGS7-Gao single = RGS7-Galphao interaction regulation, single point confirmation. shares compounds with RGS16-Gao. bead-based flow cytometry RGS7-Galphao binding; actives lie on both sides. response (percent of control binding), % at 10 µM. 1,700 compounds, 7.8% hits; in the data active means response below about 75% or above about 130%; inactive means in between;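 further: fluorescent Galphao activated with GDP and aluminum fluoride binding bead-coupled RGS7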
RGS16-Gao conf = confirmation of regulators of human RGS16-Galphao interaction; shares compounds with RGS16-Gao; bead-based flow cytometry, RGS16-Galphao binding; actives lie on both sides; response (% of control binding), % at 10 µM; 1,700 compounds, 4% hits; AID 1838; in the data active means response below about 74% or above about 130%; inactive means in between;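 further: Galphao activated as the GDP aluminium fluoride complex binding bead-coupled RGS16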
RGS4-Gao confirm = confirmation of regulators of human RGS4-Galphao interaction. shares compounds with RGS16-Gao. binding response (% of control), % at 10 µM. RGS4-Galphao binding, multiplexed bead flow cytometry; actives lie on both sides. 1,700 compounds, 4% hits; in the data active means binding response below about 74% or above about 130%; inactive means in between
RGS19-Gao conf = confirmation of regulators of human RGS19-Galphao interaction. shares compounds with RGS16-Gao. bead-based flow cytometry RGS19-Galphao binding; actives lie on both sides. response (percent of control binding), % at 10 µM. 1,700 compounds, 5% hits; in the data active means response below about 50% or above about 160%; inactive means in between;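 further: 100% = no compound control and 0% = blank background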
Target sequence (P09471 whole entry, looked up): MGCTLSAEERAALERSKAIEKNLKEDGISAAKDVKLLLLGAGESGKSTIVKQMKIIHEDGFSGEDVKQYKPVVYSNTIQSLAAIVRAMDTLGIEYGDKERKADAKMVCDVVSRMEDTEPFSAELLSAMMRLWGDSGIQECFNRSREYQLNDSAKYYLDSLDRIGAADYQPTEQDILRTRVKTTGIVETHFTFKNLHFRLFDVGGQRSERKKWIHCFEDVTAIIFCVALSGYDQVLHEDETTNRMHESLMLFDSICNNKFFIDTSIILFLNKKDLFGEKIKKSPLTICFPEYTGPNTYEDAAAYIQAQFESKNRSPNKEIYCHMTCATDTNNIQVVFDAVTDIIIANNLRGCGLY
Target sequence (P49795 whole entry, looked up): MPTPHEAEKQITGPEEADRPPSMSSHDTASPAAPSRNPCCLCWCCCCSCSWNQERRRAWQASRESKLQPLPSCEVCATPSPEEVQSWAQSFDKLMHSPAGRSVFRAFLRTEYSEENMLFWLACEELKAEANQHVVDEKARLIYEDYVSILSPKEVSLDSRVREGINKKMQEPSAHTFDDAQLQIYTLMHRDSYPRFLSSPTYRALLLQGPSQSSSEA
An asterisk follows results filed as active; ? = inconclusive; . = not tested or not shown; + = active, no number; [ ] = dose if it differs, or a comment. A selection: hits, their analogues and other compounds. The true share with any hit is near 0.74%. Unless noted, how the calls were made is not given here.

SMILES	Calb biofilm kill	RGS4-Gao reg	RGS16-Gao	RGS8-Gao reg	RGS7-Gao reg	Avidin counter	RGS8-Gao single	RGS7-Gao single	RGS16-Gao conf	RGS4-Gao confirm	RGS19-Gao conf	others
COc1ccc(-c2ccc(SCC(=O)N3CCOCC3)nn2)cc1OC	.	.	.	.	.	-2	103	105	106	106	108
COc1cc2[nH]c(=S)n(C3CCCC3)c(=O)c2cc1OC	.	99	182*[activator]	117	108	3	104	104	102	103	116	RGS-Gao=99*
CC(CNCC1CCCO1)COc1ccccc1 (stereo not drawn)	.	113	175	123	108	.	.	.	.	.	.
COc1cc(C(=O)OC(C)CN2CCCC2)cc(OC)c1OC (stereo not drawn)	.	47*	42	49*	44*	0	105	105	111	107	118
C#CCNc1c2c(nc3ncnn13)CC(C)CC2 (stereo not drawn)	23	104	97	100	?	.	.	.	.	.	.
Nc1ccc(C(CC(=O)O)n2cccc2)cc1 (stereo not drawn)	17	83	96	72	39*	-1	97	80	90	89	66	RGS-Gao=83*
CSc1ccc(CN2CCC(C(=O)NCc3ccc(C)cc3)CC2)cc1	29	100	100	98	99	.	.	.	.	.	.
Cc1ccc2cc(CCNS(=O)(=O)c3ccc(F)cc3)c(=O)[nH]c2c1	.	96	99	98	95	.	.	.	.	.	.
COc1cc(C#N)c(N=C(SCC#N)N2CCOCC2)cc1OC	4	102	101	102	?	.	.	.	.	.	.
Cc1nn(-c2ccccc2)c(N)c1Sc1cccc([N+](=O)[O-])c1	21	111	202*[activator]	120	122	-1	103	103	105	104	103	RGS-Gao=111*
NC(=O)c1ccc(F)cc1	.	24*	12*	15*	18*	-1	105	111	107	110	100
COc1ccccc1NC(=O)CN1CCN(CC(=O)Nc2ccc3c(c2)OCO3)CC1	.	119	348	142*[activator]	112	.	.	.	.	.	.	RGS-Gao=119*
CNc1cncc(C(=O)O)c1	11	101	102	100	101	.	.	.	.	.	.
Cc1cc(NC(=O)c2cc(-c3cccs3)nc3ccccc23)no1	.	95	107	97	256*[activator]	5	100	94	102	100	76	RGS-Gao=95*
Cc1ccc(Nc2nc(N)nc(CN3CCN(Cc4ccc5c(c4)OCO5)CC3)n2)cc1	.	99	103	102	103	.	.	.	.	.	.
c1ccc(-c2nnc(CSc3ccc4c(c3)OCCO4)o2)cc1	14	96	96	96	96	.	.	.	.	.	.
Cc1ccc(C2CC(c3ccccc3)=NN2C(=S)Nc2ccccc2)o1 (stereo not drawn)	.	-31*	-20*	11*	-7.6*	1	94	100	98	98	97
Cc1nn(-c2ccccc2)c(N)c1Sc1ccccc1[N+](=O)[O-]	8	94	97	97	97	.	.	.	.	.	.
